Experimental data as given in ChEMBL document CHEMBL5370639, “Structure-Based Lead Optimization of Enterovirus D68 2A Protease Inhibitors” (J Med Chem, 2023).

Assays:
[1] = (§1) Cytotoxicity against human RD cells assessed as reduction in cell viability by neutral red staining based CPE assay; type: toxicity; details: RD cells
Procedure, shortened: (§2)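 Uninfected RD cells, grown overnight to ~90% confluency, treated with compound under otherwise the same handling as the antiviral assay. Viability by neutral red uptake (66 μg/mL, 2 h, absorbance 540 nm). CC50 from best-fit dose-response curve; mean ± SD of two independent experiments, three repeats each.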

enterovirus D68 [2] = assay: Antiviral activity against enterovirus D68 US/MO/14-18947 infected in human RD cells assessed as reduction in virus induced cytopathic effect by neutral red staining based CPE assay; type: functional, organism-based; details: Enterovirus D, US/MO/14-18947, RD
Procedure, shortened: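 RD cells seeded overnight to ~90% confluency, washed with PBS containing Mg/Ca, infected with virus in DMEM/2% FBS/30 mM MgCl2 for at least 1 h at 33 °C, then compound added. Cells stained with 66 μg/mL neutral red for 2 h; uptake read at 540 nm. EC50 from dose-response fit; mean ± SD of two independent experiments, three repeats each.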

[3] = Inhibition of Enterovirus D68 US/KY/14-18953 2A protease expressed in Escherichia coli BL21(DE3) using Dabcyl-KIRIVNT/GPGEGGE-Edans as substrate incubated for 2 hrs by FRET assay
[4] = Binding affinity to Enterovirus D68 US/KY/14-18953 2A protease expressed in Escherichia coli BL21(DE3) assessed as inhibition constant using Dabcyl-KIRIVNT/GPGEGGE-Edans as substrate incubated for 2 hrs by FRET assay
Procedure, shortened: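 Progression-curve kinetics: FRET substrate at 40 μM final in 50 mM Tris pH 7.0, 100 mM NaCl, 2 mM DTT, 10% glycerol with varying inhibitor; reaction started by adding 2Apro to 0.4 μM final. Fluorescence (ex 360/40, em 460/40 nm) read every 71 s for 2 h at 30 °C. Curves fitted by the Morrison equation or an earlier-described equation.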

[5] = Toxicity in BALB/c mouse assessed as change in body weight at 100 mg/kg, ip administered on day 1 and followed by 200 mg/kg, ip on day 3, 300 mg/kg, ip on day 7, 400 mg/kg, ip on day 12 measured after 16 days of initial dose; type: organism-based; details: in vivo, 384 h, time 16 day
Procedure, shortened: (§3)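 Three female BALB/c mice of about 19 g each received i.p. doses in corn oil with 10% DMSO, escalating in the same animals. They were given 100 mg/kg first, then 200, 300 and 400 mg/kg on days 1, 3, 7 and 12, with time for elimination between doses. Body weight and general health were monitored throughout the study.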

Cytochrome P450 1A2 = target: T1, Cytochrome P450 1A2 (Homo sapiens, UniProt P05177); assay: Inhibition of CYP1A2 (unknown origin); type: ADME
T1 sequence (P05177 whole entry): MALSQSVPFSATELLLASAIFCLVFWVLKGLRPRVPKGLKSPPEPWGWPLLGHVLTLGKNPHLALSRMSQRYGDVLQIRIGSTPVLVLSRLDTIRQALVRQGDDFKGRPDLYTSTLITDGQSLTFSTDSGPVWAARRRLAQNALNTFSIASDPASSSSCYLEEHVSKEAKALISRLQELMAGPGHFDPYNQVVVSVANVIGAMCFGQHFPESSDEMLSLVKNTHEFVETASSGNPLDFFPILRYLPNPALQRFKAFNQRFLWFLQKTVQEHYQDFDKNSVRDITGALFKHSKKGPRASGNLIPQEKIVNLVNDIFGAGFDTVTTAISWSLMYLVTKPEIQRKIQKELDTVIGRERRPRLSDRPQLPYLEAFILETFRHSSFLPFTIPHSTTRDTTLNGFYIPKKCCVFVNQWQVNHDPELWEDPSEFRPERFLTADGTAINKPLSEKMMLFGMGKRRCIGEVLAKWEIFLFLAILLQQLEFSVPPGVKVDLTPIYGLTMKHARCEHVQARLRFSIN

[6] = Toxicity in BALB/c mouse assessed as mortality at 100 mg/kg, ip administered on day 1 and followed by 200 mg/kg, ip on day 3, 300 mg/kg, ip on day 7, 400 mg/kg, ip on day 12 measured after 16 days of initial dose; type: organism-based; details: in vivo, 384 h, time 16 day; procedure, shortened: as §3
enterovirus D68 [7] = assay: Antiviral activity against enterovirus D68 US/MO/14-18947 infected in human RD cells assessed as reduction in virus plaque formation measured after 3 days by neutral red staining assay; type: functional, organism-based; details: Enterovirus D, US/MO/14-18947, RD, 72 h
Procedure, shortened: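 RD cells infected with virus in DMEM/2% FBS/30 mM MgCl2 for at least 1 h at 33 °C, then given compound under a 1.2% avicel microcrystalline cellulose overlay. Cells stained after 3 days and plaques counted. EC50 from curve fitting; mean ± SD of two repeats.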

Cytochrome P450 2C9 = Cytochrome P450 2C9 (Homo sapiens, UniProt P11712); assay: Inhibition of CYP2C9 (unknown origin); type: ADME
Cytochrome P450 2C9, sequence (P11712 whole entry): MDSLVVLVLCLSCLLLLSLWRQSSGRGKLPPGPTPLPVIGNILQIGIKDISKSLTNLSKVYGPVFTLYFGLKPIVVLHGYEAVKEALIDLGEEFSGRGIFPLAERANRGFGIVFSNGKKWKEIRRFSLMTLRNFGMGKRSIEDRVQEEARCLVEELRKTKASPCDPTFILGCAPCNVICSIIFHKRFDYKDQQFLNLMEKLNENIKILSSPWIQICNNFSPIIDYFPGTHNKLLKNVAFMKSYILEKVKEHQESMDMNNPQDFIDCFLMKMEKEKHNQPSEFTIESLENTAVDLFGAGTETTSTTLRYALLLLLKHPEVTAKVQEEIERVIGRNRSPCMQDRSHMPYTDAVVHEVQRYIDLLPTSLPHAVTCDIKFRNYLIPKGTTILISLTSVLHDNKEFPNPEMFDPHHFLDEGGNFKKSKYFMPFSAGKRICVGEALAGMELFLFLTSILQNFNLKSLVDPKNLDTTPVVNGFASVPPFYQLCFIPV

Cytochrome P450 3A = Cytochrome P450 3A (Homo sapiens, UniProt P08684+P20815+Q9HB55+P24462); assay: Inhibition of CYP3A (unknown origin); type: ADME, protein assay
Cytochrome P450 2C19 = Cytochrome P450 2C19 (Homo sapiens, UniProt P33261); assay: Inhibition of CYP2C19 (unknown origin); type: ADME
Cytochrome P450 2C19, sequence (P33261 whole entry): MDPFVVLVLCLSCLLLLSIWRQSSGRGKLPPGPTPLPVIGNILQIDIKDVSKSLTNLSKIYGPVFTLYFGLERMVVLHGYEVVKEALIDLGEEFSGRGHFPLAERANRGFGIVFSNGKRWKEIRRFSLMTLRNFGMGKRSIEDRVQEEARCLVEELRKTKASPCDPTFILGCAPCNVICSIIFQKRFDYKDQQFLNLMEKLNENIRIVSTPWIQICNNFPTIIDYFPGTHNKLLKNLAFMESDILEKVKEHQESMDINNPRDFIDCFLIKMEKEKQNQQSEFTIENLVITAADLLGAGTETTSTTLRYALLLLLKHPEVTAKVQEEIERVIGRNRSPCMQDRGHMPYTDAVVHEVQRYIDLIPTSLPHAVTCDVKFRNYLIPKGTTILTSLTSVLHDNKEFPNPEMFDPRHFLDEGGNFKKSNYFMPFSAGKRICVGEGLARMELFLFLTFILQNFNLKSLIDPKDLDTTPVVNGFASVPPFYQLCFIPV

enterovirus D68 [8] = assay: Antiviral activity against enterovirus D68 US/IL/14-18956 infected in human RD cells assessed as reduction in virus induced cytopathic effect by neutral red staining based CPE assay; type: functional, organism-based; details: Enterovirus D, US/IL/14-18956, RD
Procedure, shortened: (§4)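 RD cells were seeded overnight to about 90% confluency and washed with PBS containing Ca/Mg. They were infected with virus in DMEM with 2% FBS and 30 mM MgCl2 for at least 1 h at 33 °C in 5% CO2, then compound was added. Viability was read by neutral red staining (66 μg/mL, 2 h) at A540. EC50 was taken from dose-response curve fits.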

Cytochrome P450 2D6 = Cytochrome P450 2D6 (Homo sapiens, UniProt P10635); assay: Inhibition of CYP2D6 (unknown origin); type: ADME
Cytochrome P450 2D6, sequence (P10635 whole entry): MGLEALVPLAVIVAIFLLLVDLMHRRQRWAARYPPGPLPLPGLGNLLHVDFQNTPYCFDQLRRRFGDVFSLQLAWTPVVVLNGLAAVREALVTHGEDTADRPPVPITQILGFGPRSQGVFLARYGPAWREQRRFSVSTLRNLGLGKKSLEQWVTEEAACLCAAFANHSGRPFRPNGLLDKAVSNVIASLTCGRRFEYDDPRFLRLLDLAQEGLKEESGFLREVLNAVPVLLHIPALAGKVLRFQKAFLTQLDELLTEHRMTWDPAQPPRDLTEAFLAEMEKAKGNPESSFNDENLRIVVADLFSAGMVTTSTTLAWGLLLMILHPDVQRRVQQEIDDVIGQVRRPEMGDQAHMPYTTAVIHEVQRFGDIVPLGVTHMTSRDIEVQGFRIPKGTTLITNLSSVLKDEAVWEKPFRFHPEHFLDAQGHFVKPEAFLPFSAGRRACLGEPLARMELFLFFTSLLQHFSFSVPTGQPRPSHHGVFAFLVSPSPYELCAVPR

enterovirus D68 [9] = assay: Antiviral activity against enterovirus D68 US/KY/14-18953 infected in human RD cells assessed as reduction in virus induced cytopathic effect by neutral red staining based CPE assay; type: functional, organism-based; details: Enterovirus D, US/KY/14-18953, RD; procedure, shortened: as §4
enterovirus D68 [10] = assay: Antiviral activity against enterovirus D68 US/MO/14-18949 infected in human RD cells assessed as reduction in virus induced cytopathic effect by neutral red staining based CPE assay; type: functional, organism-based; details: Enterovirus D, US/MO/14-18949, RD; procedure, shortened: as §4
[11] = Toxicity in BALB/c mouse assessed as survival at 100 mg/kg, ip administered on day 1 and followed by 200 mg/kg, ip on day 3, 300 mg/kg, ip on day 7, 400 mg/kg, ip on day 12 measured after 16 days of initial dose; type: organism-based; details: in vivo, 1000 mg/kg, 384 h, time 16 day; procedure, shortened: as §3
enterovirus D68 [12] = assay: Antiviral activity against enterovirus D68 US/IL/14-18952 infected in human RD cells assessed as reduction in virus induced cytopathic effect by neutral red staining based CPE assay; type: functional, organism-based; details: Enterovirus D, US/IL/14-18952, RD; procedure, shortened: as §4
RD = assay: as §1; type: toxicity; details: rd; procedure, shortened: as §2

SMILES | CC50 [1] [µM] | EC50 (enterovirus D68 [2]) [nM] | IC50 [3] [nM] | Ki [4] [nM] | Activity [5] | IC50 (Cytochrome P450 1A2) [µM] | Activity [6] | EC50 (enterovirus D68 [7]) [nM] | IC50 (Cytochrome P450 2C9) [µM] | IC50 (Cytochrome P450 3A) [µM] | IC50 (Cytochrome P450 2C19) [µM] | EC50 (enterovirus D68 [8]) [nM] | IC50 (Cytochrome P450 2D6) [µM] | EC50 (enterovirus D68 [9]) [nM] | EC50 (enterovirus D68 [10]) [nM] | Activity [11] | EC50 (enterovirus D68 [12]) [nM] | CC50 (RD) [µM]
CCC[C@H](NC(=O)[C@@H]1[C@H]2CCC[C@H]2CN1C(=O)[C@@H](NC(=O)CC12CC3CC(CC(C3)C1)C2)C(C)(C)C)C(=O)C(=O)NC1CC1 | 36.2 | 160 | 80 | 58.6 |  |  |  |  |  |  |  |  |  |  |  |  |  | 
CC(C)(C)[C@H](NC(=O)CC12CC3CC(CC(C3)C1)C2)C(=O)N1C[C@@H]2CCC[C@@H]2[C@H]1C(=O)N[C@H](C(=O)C(=O)NC1CC1)C1CCCCC1 | > 150 | 130 | 90 | 51.4 | Non-Toxic | > 50 | Non-Toxic | 15.9 | > 50 | 0.57 | > 50 | 246 | > 50 | 46.7 | 101 | Non-Toxic | 269 | 
CCC(C)[C@H](NC(=O)[C@@H]1[C@H]2CCC[C@H]2CN1C(=O)[C@@H](NC(=O)CC12CC3CC(CC(C3)C1)C2)C(C)(C)C)C(=O)C(=O)NC1CC1 (stereo partly specified) | > 150 | 160 | 150 |  |  |  |  | 13.5 |  |  |  |  |  |  |  |  |  | 
CC(C)(C)[C@H](NC(=O)CC12CC3CC(CC(C3)C1)C2)C(=O)N1C[C@@H]2CCC[C@@H]2[C@H]1C(=O)N[C@@H](Cc1ccccc1)C(=O)C(=O)NC1CC1 |  | 250 | 90 |  |  |  |  |  |  |  |  |  |  |  |  |  |  | 17.4
CC(C)(C)[C@H](NC(=O)CC12CC3CC(CC(C3)C1)C2)C(=O)N1C[C@@H]2CCC[C@@H]2[C@H]1C(=O)N[C@H](C=O)Cc1ccc(F)cc1 | 17.3 | 1300 | 1820 | 276 |  |  |  |  |  |  |  |  |  |  |  |  |  | 
CC(C)(C)[C@H](NC(=O)CC12CC3CC(CC(C3)C1)C2)C(=O)N1C[C@@H]2CCC[C@@H]2[C@H]1C(=O)N[C@H](C(=O)C(=O)NC1CC1)C1CCCC1 | > 150 | 110 | 200 | 112 |  |  |  | 15.9 |  |  |  |  |  |  |  |  |  | 
CCC[C@H](NC(=O)[C@@H]1[C@H]2CCC[C@H]2CN1C(=O)[C@@H](NC(=O)[C@@H](NC(=O)c1cnccn1)C1CCCCC1)C(C)(C)C)C(=O)C(=O)NC1CC1 |  | 450 | 180 | 824 |  |  |  | 52.1 |  |  |  | 836 |  | 209 | 368 |  | 828 | 83.2
